Measured values published in ChEMBL document CHEMBL1147861, “SAR studies on a novel series of human cytomegalovirus primase inhibitors” (Bioorg Med Chem Lett, 2007).
pIC50: −log10 of the molar value.

Columns and labels:
[1] = tested on: Human betaherpesvirus 5; assay: Antiviral activity against HCMV infected HFF cells after 5 days by dot blot assay; format: functional, organism-based
In short: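 HFF fibroblasts infected with luciferase-expressing recombinant CMV (rCMVLUC), then cultured 5 days across a range of drug concentrations. Viral DNA harvested, immobilized on membrane, hybridized with radiolabeled CMV-specific probe. IC50 = concentration giving 50% reduction of membrane-bound radioactivity relative to vehicle-only infected cells.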

[2] = Bioavailability in rat at 2 mg/kg, po; format: ADME, organism-based; details: in vivo
[3] = Clearance in rat; format: ADME, organism-based; details: in vivo
[4] = Oral bioavailability in rat; format: ADME, organism-based; details: in vivo
[5] = Cytotoxicity against human Jurkat cells by alamar blue assay; format: cell-based
In short: (§1)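 Cells seeded and exposed to a range of compound concentrations; Alamar blue added at 0, 24, 48 and 72 h, fluorescence read after further 3 h incubation. IC50 = concentration inhibiting cell growth by 50%.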

[6] = Cytotoxicity against human bone marrow cells assessed as inhibition of CFU-GM formation after 15 days; format: cell-based, Bone marrow cell
In short: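 Human bone marrow cells washed in IMDM–2% FBS, viable nucleated/mononuclear cells counted, adjusted to 10⁶ cells/mL, drug added, diluted 1:10 in methylcellulose medium and plated. After 15 days at 37 °C, humid 5% CO₂, CFU-GM colonies counted microscopically; IC50 = concentration halving colony formation.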

[7] = Cytotoxicity against HFF cells by alamar blue assay; format: cell-based; details: human; in short: as §1
[8] = tested on: Human betaherpesvirus 5; assay: Antiviral activity against HCMV infected HFF cells after 5 to 7 days by viral yield assay; format: functional
In short: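 rCMVLUC-infected HFF cells incubated 5–7 days with varying drug concentrations; viral yield determined by immunofluorescence using human anti-HCMV antiserum.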

[9] = Human betaherpesvirus 5, HFF, 120 h

Compound	pIC50 [1, 9]	also measured
Cc1nc(NCc2ccc(F)cc2Cl)nc(-n2ccnc2C)c1[N+](=O)[O-]	6.60	–
CCSCCNc1nc(C)c([N+](=O)[O-])c(-n2ccnc2C)n1	6.70	–
Cc1nc(NCc2ccc(C(F)(F)F)cc2F)nc(-n2ccnc2C)c1[N+](=O)[O-]	6.70	–
Cc1nc(NCc2cccc(Cl)c2Cl)nc(-n2ccnc2C)c1[N+](=O)[O-]	6.70	–
Cc1nc(NCc2ccccn2)nc(-n2ccnc2C)c1[N+](=O)[O-]	6.30	–
CCNc1nc(C)c([N+](=O)[O-])c(-n2ccnc2C)n1	6.00	–
CCC(C)Nc1nc(C)c([N+](=O)[O-])c(-n2ccnc2C)n1 (stereo not given)	6.30	–
COCC(C)Nc1nc(C)c([N+](=O)[O-])c(-n2ccnc2C)n1 (stereo not given)	6.05	–
Cc1nc(NC2CCCC2)nc(-n2ccnc2C)c1[N+](=O)[O-]	6.22	–
Cc1nc(N[C@@H]2CCO[C@@H]2C)nc(-n2ccnc2C)c1[N+](=O)[O-]	6.30	–
Cc1nc(NC2CCS(=O)(=O)CC2)nc(-n2ccnc2C)c1[N+](=O)[O-]	< 5.30	–
Cc1nc(NCC2CCCCO2)nc(-n2ccnc2C)c1[N+](=O)[O-] (stereo not given)	5.40	–
Cc1nc(NCC2CCCO2)nc(-n2ccnc2C)c1[N+](=O)[O-] (stereo not given)	6.00	–
Cc1nc(NCC2OCCC2C)nc(-n2ccnc2C)c1[N+](=O)[O-] (stereo not given)	6.52	–
Cc1ccc(CNc2nc(C)c([N+](=O)[O-])c(-n3ccnc3C)n2)cc1	5.80	–
Cc1nc(NCc2ccc(F)cc2)nc(-n2ccnc2C)c1[N+](=O)[O-]	6.82	–
Cc1nc(NC(C)CC(C)C)nc(-n2ccnc2C)c1[N+](=O)[O-] (stereo not given)	6.89	–
Cc1nc(NC(C)CCc2ccccc2)nc(-n2ccnc2C)c1[N+](=O)[O-] (stereo not given)	6.46	–
COCCCNc1nc(C)c([N+](=O)[O-])c(-n2ccnc2C)n1	5.64	–
Cc1ccccc1CNc1nc(C)c([N+](=O)[O-])c(-n2ccnc2C)n1	6.70	–
Cc1cccc(CNc2nc(C)c([N+](=O)[O-])c(-n3ccnc3C)n2)c1	6.30	–

Compound	pIC50 [1, 9]	also measured
Cc1nc(N[C@H]2CCS(=O)(=O)[C@@H]2C)nc(-n2ccnc2C)c1[N+](=O)[O-]	5.70	–
Cc1nc(NCc2ccc(C(F)(F)F)cc2)nc(-n2ccnc2C)c1[N+](=O)[O-]	6.70	–
Cc1nc(NCc2cccc(OC(F)(F)F)c2)nc(-n2ccnc2C)c1[N+](=O)[O-]	6.52	–
Cc1nc(N[C@H]2COC[C@H]2C)nc(-n2ccnc2C)c1[N+](=O)[O-]	6.70	–
Cc1nc(N)nc(-n2ccnc2C)c1[N+](=O)[O-]	5.70	bioavailability [2]: 59%
Cc1nc(NCc2cccnc2)nc(-n2ccnc2C)c1[N+](=O)[O-]	6.10	–
Cc1nc(NCC2CCCCC2)nc(-n2ccnc2C)c1[N+](=O)[O-]	6.92	–
Cc1nc(NC2CCC[C@H](C)C2)nc(-n2ccnc2C)c1[N+](=O)[O-] (stereo not given in full)	6.82	–
Cc1nc(NC2CCC[C@@H](C)C2)nc(-n2ccnc2C)c1[N+](=O)[O-] (stereo not given in full)	6.82	–
COc1cccc(CNc2nc(C)c([N+](=O)[O-])c(-n3ccnc3C)n2)c1	6.52	–
Cc1nc(N[C@H]2CCCC[C@@H]2C)nc(-n2ccnc2C)c1[N+](=O)[O-]	7.00	–
Cc1nc(N[C@H]2CCCC[C@H]2C)nc(-n2ccnc2C)c1[N+](=O)[O-]	6.15	–
Cc1nc(N[C@@H]2COC[C@@H]2C)nc(-n2ccnc2C)c1[N+](=O)[O-]	6.82	–
Cc1nc(NC2CCCOC2C)nc(-n2ccnc2C)c1[N+](=O)[O-] (stereo not given)	6.15	–
Cc1nc(NC2CCSC2)nc(-n2ccnc2C)c1[N+](=O)[O-] (stereo not given)	6.60	–
CC[C@H]1CCCC[C@@H]1Nc1nc(C)c([N+](=O)[O-])c(-n2ccnc2C)n1	7.05	–
Cc1nc(N[C@H]2CC=CC[C@@H]2C)nc(-n2ccnc2C)c1[N+](=O)[O-]	6.52	–
CC[C@@H]1CC=CC[C@@H]1Nc1nc(C)c([N+](=O)[O-])c(-n2ccnc2C)n1	7.00	–
Cc1nc(NCCC(C)C)nc(-n2ccnc2C)c1[N+](=O)[O-]	6.52	–
Cc1nc(NC(C)CCC(C)C)nc(-n2ccnc2C)c1[N+](=O)[O-] (stereo not given)	5.64	–
Cc1nc(NCc2cc(F)ccc2F)nc(-n2ccnc2C)c1[N+](=O)[O-]	6.82	–

Compound	pIC50 [1, 9]	also measured
Cc1nc(NCc2cc(C(F)(F)F)cc(C(F)(F)F)c2)nc(-n2ccnc2C)c1[N+](=O)[O-]	4.82	–
Cc1nc(NCc2ccccc2OC(F)(F)F)nc(-n2ccnc2C)c1[N+](=O)[O-]	6.70	–
Cc1nc(NC[C@@H]2OCCC[C@H]2C)nc(-n2ccnc2C)c1[N+](=O)[O-]	6.40	–
Cc1nc(NC2CCCCC2C)nc(-n2ccnc2C)c1[N+](=O)[O-] (stereo not given)	7.10	–
CCS(=O)(=O)CCNc1nc(C)c([N+](=O)[O-])c(-n2ccnc2C)n1	5.89	–
Cc1nc(NCc2ccc(Cl)c(Cl)c2)nc(-n2ccnc2C)c1[N+](=O)[O-]	6.70	–
Cc1nc(N[C@H]2CCOC[C@@H]2C)nc(-n2ccnc2C)c1[N+](=O)[O-]	6.89	clearance [3]: 36.7 mL/min/kg; bioavailability [4]: 57%
Cc1nc(NC2CCCCC2)nc(-n2ccnc2C)c1[N+](=O)[O-]	6.70	–
Cc1nc(NC2CCC(C)CC2)nc(-n2ccnc2C)c1[N+](=O)[O-] (stereo not given)	6.70	–
Cc1nc(NC2CCCC2C)nc(-n2ccnc2C)c1[N+](=O)[O-] (stereo not given)	6.30	–
Cc1nc(NC2CCOCC2)nc(-n2ccnc2C)c1[N+](=O)[O-]	5.52	–
Cc1nc(NC2CCSCC2)nc(-n2ccnc2C)c1[N+](=O)[O-]	6.40	–
Cc1nc(NCc2ccc(Cl)cc2)nc(-n2ccnc2C)c1[N+](=O)[O-]	6.52	–
Cc1nc(NCc2cccc(F)c2)nc(-n2ccnc2C)c1[N+](=O)[O-]	6.60	–
Cc1nc(NCc2ccc(F)c(F)c2)nc(-n2ccnc2C)c1[N+](=O)[O-]	6.40	–
Cc1nc(N[C@@H]2CCO[C@H]2C)nc(-n2ccnc2C)c1[N+](=O)[O-]	6.22	–
Cc1nc(N[C@H]2CC=CC[C@H]2C)nc(-n2ccnc2C)c1[N+](=O)[O-]	5.82	–
Cc1nc(NC2CCC(C)C2)nc(-n2ccnc2C)c1[N+](=O)[O-] (stereo not given)	7.00	–
Cc1nc(N[C@@H]2COC[C@@H]2C)nc(-n2ccnc2C)c1[N+](=O)[O-].Cl	–	clearance [3]: 23.3 mL/min/kg; CC50 [5]: 50000 nM; CC50 at 360 h [6]: 50000 nM; pIC50 ([1]; hff): 6.89; CC50 [7]: 100000 nM; EC99.9 [8]: 0.4 µM; bioavailability [4]: 21%
Nc1ccn(C[C@@H](CO)OCP(=O)(O)O)c(=O)n1.O.O [CIDOFOVIR]	6.46	CC50 [5]: 100000 nM; CC50 at 360 h [6]: 6000 nM; CC50 [7]: 100000 nM; EC99.9 [8]: 0.9 µM
Nc1nc2c(ncn2COC(CO)CO)c(=O)[nH]1 [GANCICLOVIR]	6.00	CC50 [5]: > 100000 nM; CC50 at 360 h [6]: 30000 nM; CC50 [7]: > 100000 nM; EC99.9 [8]: 5 µM
